ChEMBL document CHEMBL5058577, “EUbOPEN Chemogenomics Library 2 (Multiplex)” (2022)

Test system: U2OS
Assay: Multiplex assay against U2OS
Assay type: toxicity, cell-based
Details: human
Outline: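 Hoechst33342, BioTracker Green Microtubule Cytoskeleton Dye, MitoTracker Red and Annexin V Alexa Fluor 680 were added to live cells at seeding, and imaging on a CQ1 microscope at 37°C and 5% CO2 followed compound addition. Gating by CellPathfinder machine learning separated cells into Hoechst high-intensity objects or normal cells, then normal cells into healthy, pyknosed or fragmented nuclei, then pyknosed cells into mitotic or apoptotic. Per cents of healthy-nucleus cells are reported for the tubulin, mitochondrial-mass and membrane-permeability phenotypes.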

[1] = 12 h, 1 µM, compound concentration 1 uM, replicate 1
[2] = 12 h, 1 µM, compound concentration 1 uM, replicate 2
[3] = 12 h, 10 µM, compound concentration 10 uM, replicate 1
[4] = 12 h, 10 µM, compound concentration 10 uM, replicate 2
[5] = 24 h, 1 µM, compound concentration 1 uM, replicate 1
[6] = 24 h, 1 µM, compound concentration 1 uM, replicate 2
[7] = 24 h, 10 µM, compound concentration 10 uM, replicate 1
[8] = 24 h, 10 µM, compound concentration 10 uM, replicate 2
[9] = 48 h, 1 µM, compound concentration 1 uM, replicate 1
[10] = 48 h, 1 µM, compound concentration 1 uM, replicate 2
[11] = 48 h, 10 µM, compound concentration 10 uM, replicate 1
[12] = 48 h, 10 µM, compound concentration 10 uM, replicate 2

O=C(NCCN1CCC(n2c(=O)[nH]c3cc(Cl)ccc32)CC1)c1ccc(F)cc1 [HALOPEMIDE]
Population Apoptotic (%) [1]: 95%
Population Fragmented Nuclei (%) [1]: 24%
Population Healthy Nuclei (%) [1]: 65%
Population Hoechst High Intensity Objects (%) [1]: 1%
Population Membrane Permeable-Phenotype (%) [1]: 6%
Population Mitochondria Different-Phenotype (%) [1]: 1%
Population Mitotic Cells (%) [1]: 4%
Population Normal (%) [1]: 98%
Population Pyknosed Nuclei (%) [1]: 10%
Population Tubulin-Different-Phenotype (%) [1]: 2%
Total Cell Count [1]: 209
Population Apoptotic (%) [2]: 50%
Population Fragmented Nuclei (%) [2]: 13%
Population Healthy Nuclei (%) [2]: 79%
Population Hoechst High Intensity Objects (%) [2]: 0%
Population Membrane Permeable-Phenotype (%) [2]: 7%
Population Mitochondria Different-Phenotype (%) [2]: 2%
Population Mitotic Cells (%) [2]: 50%
Population Normal (%) [2]: 100%
Population Pyknosed Nuclei (%) [2]: 7%
Population Tubulin-Different-Phenotype (%) [2]: 3%
Total Cell Count [2]: 105
Population Apoptotic (%) [3]: 68%
Population Fragmented Nuclei (%) [3]: 19%
Population Healthy Nuclei (%) [3]: 65%
Population Hoechst High Intensity Objects (%) [3]: 4%
Population Membrane Permeable-Phenotype (%) [3]: 23%
Population Mitochondria Different-Phenotype (%) [3]: 11%
Population Mitotic Cells (%) [3]: 31%
Population Normal (%) [3]: 95%
Population Pyknosed Nuclei (%) [3]: 15%
Population Tubulin-Different-Phenotype (%) [3]: 15%
Total Cell Count [3]: 244
Population Apoptotic (%) [4]: 61%
Population Fragmented Nuclei (%) [4]: 12%
Population Healthy Nuclei (%) [4]: 78%
Population Hoechst High Intensity Objects (%) [4]: 1%
Population Membrane Permeable-Phenotype (%) [4]: 26%
Population Mitochondria Different-Phenotype (%) [4]: 32%
Population Mitotic Cells (%) [4]: 38%
Population Normal (%) [4]: 98%
Population Pyknosed Nuclei (%) [4]: 8%
Population Tubulin-Different-Phenotype (%) [4]: 27%
Total Cell Count [4]: 152
Population Apoptotic (%) [5]: 91%
Population Fragmented Nuclei (%) [5]: 22%
Population Healthy Nuclei (%) [5]: 68%
Population Hoechst High Intensity Objects (%) [5]: 1%
Population Membrane Permeable-Phenotype (%) [5]: 6%
Population Mitochondria Different-Phenotype (%) [5]: 1%
Population Mitotic Cells (%) [5]: 8%
Population Normal (%) [5]: 98%
Population Pyknosed Nuclei (%) [5]: 9%
Population Tubulin-Different-Phenotype (%) [5]: 1%
Total Cell Count [5]: 241
Population Apoptotic (%) [6]: 81%
Population Fragmented Nuclei (%) [6]: 15%
Population Healthy Nuclei (%) [6]: 72%
Population Hoechst High Intensity Objects (%) [6]: 0%
Population Membrane Permeable-Phenotype (%) [6]: 10%
Population Mitochondria Different-Phenotype (%) [6]: 3%
Population Mitotic Cells (%) [6]: 18%
Population Normal (%) [6]: 99%
Population Pyknosed Nuclei (%) [6]: 12%
Population Tubulin-Different-Phenotype (%) [6]: 8%
Total Cell Count [6]: 132
Population Apoptotic (%) [7]: 75%
Population Fragmented Nuclei (%) [7]: 17%
Population Healthy Nuclei (%) [7]: 64%
Population Hoechst High Intensity Objects (%) [7]: 2%
Population Membrane Permeable-Phenotype (%) [7]: 15%
Population Mitochondria Different-Phenotype (%) [7]: 10%
Population Mitotic Cells (%) [7]: 25%
Population Normal (%) [7]: 97%
Population Pyknosed Nuclei (%) [7]: 18%
Population Tubulin-Different-Phenotype (%) [7]: 7%
Total Cell Count [7]: 271
Population Apoptotic (%) [8]: 63%
Population Fragmented Nuclei (%) [8]: 16%
Population Healthy Nuclei (%) [8]: 71%
Population Hoechst High Intensity Objects (%) [8]: 3%
Population Membrane Permeable-Phenotype (%) [8]: 26%
Population Mitochondria Different-Phenotype (%) [8]: 23%
Population Mitotic Cells (%) [8]: 36%
Population Normal (%) [8]: 96%
Population Pyknosed Nuclei (%) [8]: 12%
Population Tubulin-Different-Phenotype (%) [8]: 21%
Total Cell Count [8]: 159
Population Apoptotic (%) [9]: 68%
Population Fragmented Nuclei (%) [9]: 16%
Population Healthy Nuclei (%) [9]: 75%
Population Hoechst High Intensity Objects (%) [9]: 2%
Population Membrane Permeable-Phenotype (%) [9]: 4%
Population Mitochondria Different-Phenotype (%) [9]: 2%
Population Mitotic Cells (%) [9]: 32%
Population Normal (%) [9]: 97%
Population Pyknosed Nuclei (%) [9]: 7%
Population Tubulin-Different-Phenotype (%) [9]: 2%
Total Cell Count [9]: 337
Population Apoptotic (%) [10]: 95%
Population Fragmented Nuclei (%) [10]: 17%
Population Healthy Nuclei (%) [10]: 69%
Population Hoechst High Intensity Objects (%) [10]: 1%
Population Membrane Permeable-Phenotype (%) [10]: 9%
Population Mitochondria Different-Phenotype (%) [10]: 5%
Population Mitotic Cells (%) [10]: 4%
Population Normal (%) [10]: 98%
Population Pyknosed Nuclei (%) [10]: 12%
Population Tubulin-Different-Phenotype (%) [10]: 6%
Total Cell Count [10]: 187
Population Apoptotic (%) [11]: 81%
Population Fragmented Nuclei (%) [11]: 15%
Population Healthy Nuclei (%) [11]: 69%
Population Hoechst High Intensity Objects (%) [11]: 3%
Population Membrane Permeable-Phenotype (%) [11]: 10%
Population Mitochondria Different-Phenotype (%) [11]: 5%
Population Mitotic Cells (%) [11]: 18%
Population Normal (%) [11]: 96%
Population Pyknosed Nuclei (%) [11]: 14%
Population Tubulin-Different-Phenotype (%) [11]: 5%
Total Cell Count [11]: 382
Population Apoptotic (%) [12]: 77%
Population Fragmented Nuclei (%) [12]: 13%
Population Healthy Nuclei (%) [12]: 67%
Population Hoechst High Intensity Objects (%) [12]: 6%
Population Membrane Permeable-Phenotype (%) [12]: 16%
Population Mitochondria Different-Phenotype (%) [12]: 12%
Population Mitotic Cells (%) [12]: 22%
Population Normal (%) [12]: 93%
Population Pyknosed Nuclei (%) [12]: 18%
Population Tubulin-Different-Phenotype (%) [12]: 6%
Total Cell Count [12]: 197
